One assay concerns Plasmodium falciparum. Briefly: Antimalarial activity against transgenic Plasmodium falciparum 3D7 infected in human A positive erythrocytes after 72 hrs by luciferase reporter gene assay. The assay is classed as functional, organism-based. Particulars: 3D7, 72 h. In short, it runs like this:
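Luciferase-expressing P. falciparum 3D7 kept in RPMI 1640 without phenol red, 10% heat-inactivated A+ human plasma, 4% washed A+ erythrocytes, 90% N2/5% O2/5% CO2, 37 °C. Ring-stage cultures (>70% rings) diluted to 0.5% parasitemia, 1.5% hematocrit. Eleven-point duplicate twofold series, final 100 to 0.098 µg/mL. Incubated 72 h, frozen at −20 °C, lysed, luminescence read (5 s integration). IC50 by nonlinear regression.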

For assay [1], the target named is Sodium-dependent dopamine transporter (Homo sapiens, UniProt Q01959). In words: Displacement of [3H]WIN35428 from DAT after 1.5 hrs by scintillation counting. In general terms: Loss of bound radioactivity is the signal in a displacement assay; it reports binding, not function.
Sodium-dependent dopamine transporter, sequence (Q01959 whole entry): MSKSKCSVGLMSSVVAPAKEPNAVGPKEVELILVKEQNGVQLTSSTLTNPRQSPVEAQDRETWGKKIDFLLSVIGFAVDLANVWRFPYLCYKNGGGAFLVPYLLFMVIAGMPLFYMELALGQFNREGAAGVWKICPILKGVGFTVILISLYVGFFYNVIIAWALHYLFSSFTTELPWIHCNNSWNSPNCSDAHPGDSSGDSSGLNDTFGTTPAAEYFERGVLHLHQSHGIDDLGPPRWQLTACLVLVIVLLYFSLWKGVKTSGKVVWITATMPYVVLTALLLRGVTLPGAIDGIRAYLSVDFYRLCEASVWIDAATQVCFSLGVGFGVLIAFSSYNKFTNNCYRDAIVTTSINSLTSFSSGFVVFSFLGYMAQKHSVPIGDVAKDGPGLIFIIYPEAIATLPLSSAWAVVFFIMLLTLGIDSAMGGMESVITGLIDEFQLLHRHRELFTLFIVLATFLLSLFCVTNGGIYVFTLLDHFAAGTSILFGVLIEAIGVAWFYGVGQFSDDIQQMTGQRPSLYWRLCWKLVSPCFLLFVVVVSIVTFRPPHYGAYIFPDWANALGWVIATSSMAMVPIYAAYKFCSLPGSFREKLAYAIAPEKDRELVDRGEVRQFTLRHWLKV
Another assay has as its target D(1B) dopamine receptor (Homo sapiens, UniProt P21918). In words: Displacement of [3H][…] from dopamine D5 receptor after 1.5 hrs by scintillation counting.
Assay [2] concerns the target 5-hydroxytryptamine receptor 7 (Homo sapiens, UniProt P34969). In words: Displacement of [3H]LSD from 5-HT7 receptor after 1.5 hrs by scintillation counting.
In assay [3] the target is 5-hydroxytryptamine receptor 2B (Homo sapiens, UniProt P41595). Briefly: Displacement of [3H]LSD from 5-HT2B receptor after 1.5 hrs by scintillation counting.
5-hydroxytryptamine receptor 2B, sequence (P41595 whole entry): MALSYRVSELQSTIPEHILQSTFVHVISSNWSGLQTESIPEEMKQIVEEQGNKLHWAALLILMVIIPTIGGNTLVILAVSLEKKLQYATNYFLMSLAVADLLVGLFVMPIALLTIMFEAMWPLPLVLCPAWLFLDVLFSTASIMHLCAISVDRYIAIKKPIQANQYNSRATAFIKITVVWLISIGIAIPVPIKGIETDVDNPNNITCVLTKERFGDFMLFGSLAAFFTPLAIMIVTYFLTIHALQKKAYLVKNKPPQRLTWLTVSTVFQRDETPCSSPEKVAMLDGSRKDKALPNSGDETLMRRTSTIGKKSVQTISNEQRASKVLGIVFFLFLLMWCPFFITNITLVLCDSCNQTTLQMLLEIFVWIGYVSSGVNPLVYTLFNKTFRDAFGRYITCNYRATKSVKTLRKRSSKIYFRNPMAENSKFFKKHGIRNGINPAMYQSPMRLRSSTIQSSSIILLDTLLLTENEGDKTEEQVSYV
The target in assay [4] is 5-hydroxytryptamine receptor 1D (Homo sapiens, UniProt P28221). Briefly: Displacement of [3H]5-carboximidotryptamine from 5-HT1D receptor after 1.5 hrs by scintillation counting.
5-hydroxytryptamine receptor 1D, sequence (P28221 whole entry): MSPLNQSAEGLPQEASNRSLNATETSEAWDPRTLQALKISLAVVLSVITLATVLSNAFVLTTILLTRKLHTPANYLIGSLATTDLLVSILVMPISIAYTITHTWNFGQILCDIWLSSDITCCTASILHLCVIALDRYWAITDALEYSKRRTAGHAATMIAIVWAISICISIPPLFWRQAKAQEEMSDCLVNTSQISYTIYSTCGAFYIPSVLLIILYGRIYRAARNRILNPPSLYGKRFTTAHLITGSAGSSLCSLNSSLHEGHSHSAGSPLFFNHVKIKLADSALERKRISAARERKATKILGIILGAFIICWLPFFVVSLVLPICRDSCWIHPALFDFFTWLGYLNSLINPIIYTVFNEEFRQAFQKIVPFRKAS
Assay [5] addresses T1, 5-hydroxytryptamine receptor 1A (Homo sapiens, UniProt P08908).
T1 sequence (P08908 whole entry): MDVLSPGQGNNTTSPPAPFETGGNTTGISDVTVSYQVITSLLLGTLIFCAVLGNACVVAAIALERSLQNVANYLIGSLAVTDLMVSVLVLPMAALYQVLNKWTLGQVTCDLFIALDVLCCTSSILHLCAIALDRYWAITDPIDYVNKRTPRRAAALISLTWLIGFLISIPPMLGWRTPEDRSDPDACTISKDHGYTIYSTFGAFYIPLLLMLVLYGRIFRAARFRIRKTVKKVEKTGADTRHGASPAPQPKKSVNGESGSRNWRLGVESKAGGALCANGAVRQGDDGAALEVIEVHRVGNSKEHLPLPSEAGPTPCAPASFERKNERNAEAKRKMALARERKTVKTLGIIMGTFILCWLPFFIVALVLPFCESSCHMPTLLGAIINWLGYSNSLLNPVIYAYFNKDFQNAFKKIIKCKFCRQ
In words: Displacement of [3H]8-OH-DPAT from 5-HT1A receptor after 1.5 hrs by scintillation counting.

The target in assay [6] is T2, 5-hydroxytryptamine receptor 2C (Homo sapiens, UniProt P28335).
T2 sequence (P28335 whole entry): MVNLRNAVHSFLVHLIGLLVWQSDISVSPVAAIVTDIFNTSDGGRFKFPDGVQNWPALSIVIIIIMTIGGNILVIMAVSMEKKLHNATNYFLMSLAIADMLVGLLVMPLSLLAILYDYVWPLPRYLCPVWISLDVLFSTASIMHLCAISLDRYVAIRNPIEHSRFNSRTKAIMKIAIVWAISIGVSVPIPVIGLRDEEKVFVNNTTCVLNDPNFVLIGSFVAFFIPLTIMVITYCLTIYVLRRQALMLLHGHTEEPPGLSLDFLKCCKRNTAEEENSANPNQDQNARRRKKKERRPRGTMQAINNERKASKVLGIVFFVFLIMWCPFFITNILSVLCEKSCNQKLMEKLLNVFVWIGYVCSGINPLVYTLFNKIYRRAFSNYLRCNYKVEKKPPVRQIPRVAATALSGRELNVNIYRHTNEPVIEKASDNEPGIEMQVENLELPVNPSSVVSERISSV
Briefly: Displacement of [3H]mesulergine from 5-HT2C receptor after 1.5 hrs by scintillation counting.

Another assay concerns A549. Briefly: Cytotoxicity against human A549 cells after 72 hrs. It counts as cell-based. In short, it runs like this:
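A549 cells at 12,000 per well in DMEM F12 (no HEPES or phenol red) with 2% FBS and 1% penicillin–streptomycin, preincubated 24 h at 37 °C, 5% CO2. Compounds then added, 72 h incubation. Viability by MTS-type tetrazolium reagent, 1 h at 37 °C, absorbance at 490 nm. IC50 determined.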

The target of assay [7] is T3, Muscarinic acetylcholine receptor M5 (Homo sapiens, UniProt P08912).
T3 sequence (P08912 whole entry): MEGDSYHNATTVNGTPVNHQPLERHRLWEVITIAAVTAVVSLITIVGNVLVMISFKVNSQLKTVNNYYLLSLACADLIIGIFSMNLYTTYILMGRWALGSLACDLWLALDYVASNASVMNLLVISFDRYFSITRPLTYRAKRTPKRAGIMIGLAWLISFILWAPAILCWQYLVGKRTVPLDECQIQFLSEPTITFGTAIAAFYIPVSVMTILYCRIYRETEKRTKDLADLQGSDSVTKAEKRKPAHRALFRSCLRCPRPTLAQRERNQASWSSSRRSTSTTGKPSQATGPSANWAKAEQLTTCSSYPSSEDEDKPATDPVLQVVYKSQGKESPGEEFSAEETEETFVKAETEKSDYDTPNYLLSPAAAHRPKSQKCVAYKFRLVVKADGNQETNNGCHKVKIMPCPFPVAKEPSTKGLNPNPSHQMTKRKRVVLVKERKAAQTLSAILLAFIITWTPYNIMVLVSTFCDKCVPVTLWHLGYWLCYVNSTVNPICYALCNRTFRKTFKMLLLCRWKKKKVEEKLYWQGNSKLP
In words: Displacement of [3H]QNB from muscarinic acetylcholine M5 receptor after 1.5 hrs by scintillation counting.

Assay [8] concerns the target 5-hydroxytryptamine receptor 5A (Homo sapiens, UniProt P47898). Briefly: Displacement of [3H]LSD from 5-HT5A receptor after 1.5 hrs by scintillation counting.
Assay [9] is described as follows: Inhibition of PKG.
Assay [10] is described as follows: Inhibition of pig brain CK1delta/epsilon assessed as RRKHAAIGSpAYSITA phosphorylation using [33P]gamma-ATP after 30 mins by scintillation counting. Details: species or system Sus scrofa.
The next assay has as its system HEp-2. In words: Cytotoxicity against human Hep2 cells. It counts as cell-based.
The target in assay [11] is Cyclin-dependent kinase 2/cyclin A (Homo sapiens, UniProt P24941). Briefly: Inhibition of human recombinant CDK2/cyclin A expressed in insect cells assessed as histone phosphorylation using [33P]gamma-ATP after 30 mins by scintillation counting.
The nature of assay [12]: Inhibition of PKA.
A further assay concerns SH-SY5Y. In words: Cytotoxicity against human SH-SY5Y cells by MTS assay. The assay is classed as cell-based. (In general: Formazan colour is commonly taken as a measure of viable cells.)
A short description of assay [13]: Cytotoxicity against mouse LMM3 cells. It counts as cell-based.
For the next assay, the system named is HT-29. Briefly: Cytotoxicity against human HT-29 cells. The assay is classed as cell-based.
Assay [14] has as its target Cyclin-dependent kinase 5 (Homo sapiens, UniProt Q00535). Briefly: Inhibition of CDK5.
The next assay deals with CDK9/cyclin T1 (Homo sapiens, UniProt P50750). Briefly: Inhibition of human recombinant CDK9/cyclin T expressed in insect cells assessed as pRB fragment (773 to 928) phosphorylation using [33P]gamma-ATP after 30 mins by scintillation counting.
CDK9/cyclin T1, sequence (O60563 whole entry, the tested form may be a part): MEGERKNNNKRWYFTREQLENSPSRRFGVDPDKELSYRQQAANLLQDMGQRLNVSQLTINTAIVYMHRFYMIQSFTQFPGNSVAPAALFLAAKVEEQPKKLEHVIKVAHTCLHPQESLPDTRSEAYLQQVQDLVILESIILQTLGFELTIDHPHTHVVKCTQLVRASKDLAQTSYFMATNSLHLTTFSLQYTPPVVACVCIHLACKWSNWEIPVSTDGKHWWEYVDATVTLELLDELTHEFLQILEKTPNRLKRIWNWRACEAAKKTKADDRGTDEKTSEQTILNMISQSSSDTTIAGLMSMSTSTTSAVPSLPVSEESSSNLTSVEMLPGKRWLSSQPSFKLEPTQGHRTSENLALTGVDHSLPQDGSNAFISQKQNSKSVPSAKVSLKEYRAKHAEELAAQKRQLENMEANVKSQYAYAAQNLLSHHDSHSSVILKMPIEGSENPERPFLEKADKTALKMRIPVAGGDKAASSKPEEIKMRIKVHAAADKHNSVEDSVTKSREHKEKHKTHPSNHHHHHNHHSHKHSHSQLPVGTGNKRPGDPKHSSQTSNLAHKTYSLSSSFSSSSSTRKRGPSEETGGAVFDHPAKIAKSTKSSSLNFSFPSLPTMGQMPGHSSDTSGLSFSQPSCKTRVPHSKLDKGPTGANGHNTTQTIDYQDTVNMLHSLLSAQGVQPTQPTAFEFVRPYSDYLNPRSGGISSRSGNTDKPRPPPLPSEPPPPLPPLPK
CDK9/cyclin T1, sequence (P50750 whole entry, the tested form may be a part): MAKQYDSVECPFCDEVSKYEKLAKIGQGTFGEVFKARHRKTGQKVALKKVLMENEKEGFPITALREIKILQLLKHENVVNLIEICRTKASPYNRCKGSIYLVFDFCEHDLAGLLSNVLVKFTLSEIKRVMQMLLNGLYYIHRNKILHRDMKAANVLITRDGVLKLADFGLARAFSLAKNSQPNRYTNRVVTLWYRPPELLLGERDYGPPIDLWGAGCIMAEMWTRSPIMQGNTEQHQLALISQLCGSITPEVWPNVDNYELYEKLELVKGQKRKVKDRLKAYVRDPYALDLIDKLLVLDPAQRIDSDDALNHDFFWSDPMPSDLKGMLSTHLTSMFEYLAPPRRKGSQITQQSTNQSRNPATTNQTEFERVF

5-hydroxytryptamine receptor 7, sequence (P34969 whole entry): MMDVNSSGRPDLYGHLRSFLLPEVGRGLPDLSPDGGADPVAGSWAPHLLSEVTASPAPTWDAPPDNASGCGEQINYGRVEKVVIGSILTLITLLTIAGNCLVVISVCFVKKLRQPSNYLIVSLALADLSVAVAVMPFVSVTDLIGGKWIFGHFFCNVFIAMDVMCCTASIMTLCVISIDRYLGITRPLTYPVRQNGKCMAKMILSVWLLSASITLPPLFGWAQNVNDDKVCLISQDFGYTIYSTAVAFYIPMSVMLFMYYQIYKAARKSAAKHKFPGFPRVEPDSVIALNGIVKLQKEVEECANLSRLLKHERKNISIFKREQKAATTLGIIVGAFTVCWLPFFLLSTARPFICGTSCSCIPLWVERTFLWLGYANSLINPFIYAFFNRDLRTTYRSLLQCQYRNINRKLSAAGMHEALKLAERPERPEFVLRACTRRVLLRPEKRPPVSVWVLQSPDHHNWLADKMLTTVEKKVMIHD
5-hydroxytryptamine receptor 5A, sequence (P47898 whole entry): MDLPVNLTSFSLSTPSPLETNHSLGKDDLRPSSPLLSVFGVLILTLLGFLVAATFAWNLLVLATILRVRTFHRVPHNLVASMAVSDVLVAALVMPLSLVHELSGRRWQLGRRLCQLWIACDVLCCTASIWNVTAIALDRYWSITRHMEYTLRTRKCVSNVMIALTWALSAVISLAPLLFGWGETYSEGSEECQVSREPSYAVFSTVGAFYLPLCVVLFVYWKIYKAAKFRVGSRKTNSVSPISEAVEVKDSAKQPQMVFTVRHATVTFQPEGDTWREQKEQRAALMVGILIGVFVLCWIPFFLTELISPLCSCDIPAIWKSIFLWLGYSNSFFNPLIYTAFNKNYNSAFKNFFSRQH
D(1B) dopamine receptor, sequence (P21918 whole entry): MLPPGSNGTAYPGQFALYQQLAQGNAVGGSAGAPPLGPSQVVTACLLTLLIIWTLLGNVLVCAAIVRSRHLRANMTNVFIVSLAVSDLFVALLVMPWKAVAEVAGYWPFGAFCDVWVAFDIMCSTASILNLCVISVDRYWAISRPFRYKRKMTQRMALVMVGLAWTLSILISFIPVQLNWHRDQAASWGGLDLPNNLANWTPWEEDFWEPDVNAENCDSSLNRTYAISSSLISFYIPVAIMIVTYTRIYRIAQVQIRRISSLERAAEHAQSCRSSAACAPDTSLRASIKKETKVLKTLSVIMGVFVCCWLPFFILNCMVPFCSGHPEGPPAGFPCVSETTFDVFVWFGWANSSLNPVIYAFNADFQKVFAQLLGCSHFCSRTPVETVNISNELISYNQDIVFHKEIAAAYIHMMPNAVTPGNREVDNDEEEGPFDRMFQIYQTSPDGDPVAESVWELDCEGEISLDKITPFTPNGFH
Cyclin-dependent kinase 5, sequence (Q00535 whole entry, the tested form may be a part): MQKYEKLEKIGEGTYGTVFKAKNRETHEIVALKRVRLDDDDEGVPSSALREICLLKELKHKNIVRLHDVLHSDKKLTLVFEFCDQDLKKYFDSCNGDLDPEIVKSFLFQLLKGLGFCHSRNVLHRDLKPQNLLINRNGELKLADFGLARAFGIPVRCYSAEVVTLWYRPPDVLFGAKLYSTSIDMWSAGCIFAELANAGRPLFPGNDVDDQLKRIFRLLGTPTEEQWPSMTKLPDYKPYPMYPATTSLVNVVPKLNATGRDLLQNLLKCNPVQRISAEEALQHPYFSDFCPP

For the molecule `COc1cccc2[nH]cc(-c3ccnc(N)n3)c12`, the IC50 in the assay on Plasmodium falciparum is 40 µM; in assay [1], over 10 µM; with A549 (Homo sapiens, A549, 72 h), over 420 µM; in assay [7], over 10 µM. Also, the Ki on D(1B) dopamine receptor is over 10 µM; in [2], 1990 nM; in assay [3], 88 nM; in assay [4], over 10 µM; in assay [5], 1350 nM; in [6] it was over 10 µM. The affinity in assay [8], expressed as Ki, was 1520 nM.

Take `Nc1nc(Cl)ncc1-c1c[nH]c2cccc(O)c12`: the IC50 in the assay on Plasmodium falciparum is over 38 µM; in [1], over 10 µM; in assay [2], over 10 µM; in assay [3] it was over 10 µM; in assay [4] it was over 10 µM; in [5], over 10 µM. Further, the half-inhibitory concentration (IC50) in [6] is over 10 µM; in the assay on A549 (Homo sapiens, A549, 72 h), over 256 µM; in assay [8], over 10 µM. Also, the Ki is over 10 µM at D(1B) dopamine receptor and 7.04 µM in [7].

As to `Nc1nccc(-c2c[nH]c3cccc(O)c23)n1` [MERIDIANIN A], the IC50 with Plasmodium falciparum is 12 µM; in [9], 200 µM; in [10] it was 1100 nM; in the assay on HEp-2, over 100 µM; in assay [2] it was over 10 µM; in [11] it was 3.1 µM. Also, the IC50 in [12] is 11 µM; with SH-SY5Y, over 30 µM; in [13], over 100 µM; with HT-29 it was over 100 µM; in assay [14], 3.5 µM; at CDK9/cyclin T1, 2400 nM. Further, the half-inhibitory concentration (IC50) is 15 µM in the assay with A549 (Homo sapiens, A549, 72 h) and over 10 µM in assay [8]. Further, the Ki in assay [1] was 2350 nM; at D(1B) dopamine receptor, over 10 µM; in assay [3], 150 nM; in [4] it was over 10 µM; in assay [5], 684 nM; in assay [6], over 10 µM. In assay [7], the inhibition constant (Ki) is over 10 µM.

As to `CCN(CC)c1nccc(-c2c[nH]c3cc(Cl)ccc23)n1` [MERIDOQUIN], the IC50 in the assay on Plasmodium falciparum is 200 µM; with A549 (Homo sapiens, A549, 72 h), over 333 µM.

`Nc1nc(Br)ncc1-c1c[nH]c2cccc(O)c12` [PSAMMOPEMMIN A]: the half-inhibitory concentration (IC50) in the assay with Plasmodium falciparum is over 33 µM; in [1] it was over 10 µM; in assay [2] it was over 10 µM; in [3], over 10 µM; in assay [5] it was over 10 µM; in assay [6], over 10 µM. Also, the concentration for half-maximal inhibition (IC50) in the assay on A549 (Homo sapiens, A549, 72 h) was over 219 µM; in assay [7], over 10 µM; in [8], over 10 µM. Also, the inhibition constant (Ki) (at D(1B) dopamine receptor; in assay [4]) was over 10 µM throughout.

`CC1=C[C@H]2O[C@@H]3C[C@H]4OC(=O)/C=C\C=C\[C@H]([C@@H](C)O)OCC/C(C)=C/C(=O)OC[C@@]2(CC1)[C@]4(C)[C@]31CO1` [RORIDIN E] had an IC50 with A549 (a549) of under 9.7 µM.

What is called IC50 is the midpoint of a concentration-inhibition curve. In general, Ki refers to a dissociation constant, usually derived from enzyme kinetics or from competition with a known ligand. Low values mean higher affinity, high ones lower affinity.

The values are drawn from ChEMBL document CHEMBL1828602, “CNS and antimalarial activity of synthetic meridianin and psammopemmin analogs” (Bioorg Med Chem, 2011).
